Experimental data published in publication PMC9035045 (Cell chemical biology, 2021).
Non-standard residues stand in square brackets, D forms with d. Residues, ends and D or L forms follow the SMILES beside them. *: point of attachment. NH(CH2CH2O)11C2H4NHBiotinyl = O=C(CCCC[C@@H]1SC[C@@H]2NC(=O)N[C@@H]21)NCCOCCOCCOCCOCCOCCOCCOCCOCCOCCOCCOCCN*; Lys(iBu,2-norbornyl) = CC(C)CN(CCCC[C@H](N)C(=O)O)C1CC2CCC1C2; Lys(Me,2-norbornyl) = CN(CCCC[C@H](N)C(=O)O)C1CC2CCC1C2; Nva(5-morpholino) = N[C@@H](CCCN1CCOCC1)C(=O)O; Benzoyl(4-tBu) = CC(C)(C)c1ccc(C(=O)*)cc1; Gly(cBu) = N[C@H](C(=O)O)C1CCC1

Legend:
[1] = target: T1, CDYL2 (Homo sapiens, UniProt Q8N8U2); assay: TR-FRET competitive displacement assay; assay type: binding
T1 sequence (Q8N8U2 1-75): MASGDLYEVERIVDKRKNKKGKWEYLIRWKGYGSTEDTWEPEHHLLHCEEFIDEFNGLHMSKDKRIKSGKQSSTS

[2] = target: T2, CBX8 (Mus musculus, UniProt Q9QXV1); assay: CBX8 GFP reporter assay in mESCs; assay type: cell-based; conditions: 48 h, result in words
T2 sequence (Q9QXV1 1-362): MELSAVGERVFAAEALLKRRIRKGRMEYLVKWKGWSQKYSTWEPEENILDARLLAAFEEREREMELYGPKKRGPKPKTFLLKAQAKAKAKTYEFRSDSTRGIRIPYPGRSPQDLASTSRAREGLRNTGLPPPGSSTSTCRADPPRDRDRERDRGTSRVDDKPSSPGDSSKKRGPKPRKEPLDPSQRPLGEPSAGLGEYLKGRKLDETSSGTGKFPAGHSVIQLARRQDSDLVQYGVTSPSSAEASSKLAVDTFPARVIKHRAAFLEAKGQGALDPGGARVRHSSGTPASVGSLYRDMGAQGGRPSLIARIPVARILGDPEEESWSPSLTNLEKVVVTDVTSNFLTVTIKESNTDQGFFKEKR
Outline: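 Mouse ESC reporter line carrying 12xZFHD1, 4xGAL4 and 7xTetO sites upstream of a Puromycin-GFP gene, made by recombinase-mediated cassette exchange. Cells grown feeder-free in high-glucose DMEM with 13.5% FBS and LIF. 2,000 cells/well seeded onto compound in triplicate: 10-point 2-fold series, or for ester analogues 15-point 1.5-fold series with 0.06% DMSO final. 48 h at 37°C. GFP read by flow cytometry on gated live single cells.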

[3] = system: mESCs; assay: CellTiter-Glo cell viability assay; assay type: cell-based, mouse; conditions: 48 h, result in words
Outline: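 mESCs plated at 5,000 cells/well onto a ten-point 1:2 compound dilution series in mESC medium. 48 h at 37°C, 5% CO2. Lysed with CellTiter-Glo reagent; luminescence read after 15 min at room temperature in dim light.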

[4] = target: T3, 274 purified Kme readers (Homo sapiens, UniProt O00257); assay: Protein domain microarray; assay type: binding; conditions: 1 μM, qualitative
T3 sequence (O00257 1-69): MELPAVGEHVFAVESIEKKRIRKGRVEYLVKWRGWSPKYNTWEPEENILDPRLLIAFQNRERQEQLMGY

[5] = target: T4, 274 purified Kme readers (Homo sapiens, UniProt O95503); assay: Protein domain microarray; assay type: binding; conditions: 1 μM, qualitative
T4 sequence (O95503 1-69): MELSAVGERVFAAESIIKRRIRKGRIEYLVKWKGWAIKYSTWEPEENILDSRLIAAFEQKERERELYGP

[6] = target: T5, 274 purified Kme readers (Homo sapiens, UniProt O95931); assay: Protein domain microarray; assay type: binding; conditions: 1 μM, qualitative
T5 sequence (O95931 1-69): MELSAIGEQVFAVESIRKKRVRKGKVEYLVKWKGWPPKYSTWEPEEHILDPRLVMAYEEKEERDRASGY

[7] = target: 274 purified Kme readers (Homo sapiens, UniProt P45973); assay: Protein domain microarray; assay type: binding; conditions: 1 μM, qualitative
[8] = target: 274 purified Kme readers (Homo sapiens, UniProt P83916); assay: Protein domain microarray; assay type: binding; conditions: 1 μM, qualitative
[9] = target: 274 purified Kme readers (Homo sapiens, UniProt Q13185); assay: Protein domain microarray; assay type: binding; conditions: 1 μM, qualitative
[10] = target: T6, 274 purified Kme readers (Homo sapiens, UniProt Q14781); assay: Protein domain microarray; assay type: binding; conditions: 1 μM, qualitative
T6 sequence (Q14781 1-70): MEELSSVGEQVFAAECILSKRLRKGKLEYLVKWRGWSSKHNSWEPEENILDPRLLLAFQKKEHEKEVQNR

[11] = target: T7, 274 purified Kme readers (Homo sapiens, UniProt Q8N8U2); assay: Protein domain microarray; assay type: binding; conditions: 1 μM, qualitative
T7 sequence (Q8N8U2 1-67): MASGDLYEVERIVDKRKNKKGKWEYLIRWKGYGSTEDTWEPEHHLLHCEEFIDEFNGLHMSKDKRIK

[12] = target: T8, 274 purified Kme readers (Homo sapiens, UniProt Q9HC52); assay: Protein domain microarray; assay type: binding; conditions: 1 μM, qualitative
T8 sequence (Q9HC52 1-69): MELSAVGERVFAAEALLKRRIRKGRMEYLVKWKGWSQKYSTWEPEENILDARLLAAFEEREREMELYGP

[13] = target: T9, CBX7 (Mus musculus, UniProt Q8VDS3); assay: CBX7 GFP reporter assay in mESCs; assay type: cell-based; conditions: result in words
T9 sequence (Q8VDS3 1-158): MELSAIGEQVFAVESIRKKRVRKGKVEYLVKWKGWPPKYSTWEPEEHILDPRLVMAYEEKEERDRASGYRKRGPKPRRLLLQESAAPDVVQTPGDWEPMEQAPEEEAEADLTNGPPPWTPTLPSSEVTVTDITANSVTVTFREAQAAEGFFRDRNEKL

[14] = system: CBX2, CBX6, and CBX7; assay: ChIP-qPCR at endogenous Polycomb target genes; assay type: cell-based, mouse; conditions: 20 μM, wild-type mESCs (absence of CBX8)

Sequence of 274 purified Kme readers (Homo sapiens, UniProt Q13185) (Q13185 1-88): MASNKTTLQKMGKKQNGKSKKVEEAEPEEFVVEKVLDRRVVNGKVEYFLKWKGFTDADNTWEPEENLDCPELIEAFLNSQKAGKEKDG
Sequence of 274 purified Kme readers (Homo sapiens, UniProt P83916) (P83916 1-79): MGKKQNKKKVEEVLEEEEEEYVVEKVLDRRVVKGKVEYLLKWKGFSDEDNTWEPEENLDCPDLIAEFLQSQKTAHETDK
Sequence of 274 purified Kme readers (Homo sapiens, UniProt P45973) (P45973 1-78): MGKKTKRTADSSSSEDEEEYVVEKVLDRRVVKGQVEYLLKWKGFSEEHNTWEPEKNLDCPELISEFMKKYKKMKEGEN

binding to CBX4 on microarray [4] | binding to CBX6 on microarray [5] | binding to CBX7 on microarray [6] | binding to CBX5 on microarray [7] | binding to CBX1 on microarray [8] | binding to CBX3 on microarray [9] | binding to CBX2 CD on microarray [10] | binding to the CD of CDYL2 on microarray [11] | binding to CBX8 CD on microarray [12] | SMILES | IC50 [1] [µM] | GFP reactivation / cellular activity in the CBX8 reporter assay [2] | cytotoxicity [3] | cellular activity in the CBX7 reporter cell line [13] | chromatin binding of CBX2, CBX6, and CBX7 [14]
– | – | – | – | – | – | – | – | – | COC(=O)[C@H](CO)NC(=O)[C@H](CCCCN(C)C1CC2CCC1C2)NC(=O)[C@H](CCCN1CCOCC1)NC(=O)[C@@H](NC(=O)[C@H](Cc1ccccc1)NC(=O)c1ccc(C(C)(C)C)cc1)C1CCC1 (stereo partly drawn) [Compound 38, Methyl N^6-(bicyclo[2.2.1]heptan-2-yl)-N^2-((S)-2-((S)-2-((S)-2-(4-(tert-butyl)benzamido)-3-phenylpropanamido)-2-cyclobutylacetamido)-5-morpholinopentanoyl)-N^6-methyl-L-lysyl-L-serinate] ({Benzoyl(4-tBu)}-F[Gly(cBu)][Nva(5-morpholino)][Lys(Me,2-norbornyl)]S-OMe) | 0.96 ± 0.14 | no cellular activity | no cytotoxicity up to 100 μM | – | –
less strongly | less strongly | less strongly | did not display binding | did not display binding | did not display binding | bound strongly | weakly | bound strongly | CC(C)CN(CCCC[C@H](NC(=O)[C@H](CCCN1CCOCC1)NC(=O)[C@@H](NC(=O)[C@H](Cc1ccccc1)NC(=O)c1ccc(C(C)(C)C)cc1)C1CCC1)C(=O)N[C@@H](CO)C(=O)NCCOCCOCCOCCOCCOCCOCCOCCOCCOCCOCCOCCNC(=O)CCCC[C@@H]1SC[C@@H]2NC(=O)N[C@@H]21)C1CC2CCC1C2 (stereo partly drawn) [Compound 39] ({Benzoyl(4-tBu)}-F[Gly(cBu)][Nva(5-morpholino)][Lys(iBu,2-norbornyl)]S-{NH(CH2CH2O)11C2H4NHBiotinyl}) | – | – | – | – | –
– | – | – | – | – | – | – | – | – | COC(=O)[C@H](CO)NC(=O)[C@H](CCCCN(CC(C)C)C1CC2CCC1C2)NC(=O)[C@H](CCCN1CCOCC1)NC(=O)[C@@H](NC(=O)[C@H](Cc1ccccc1)NC(=O)c1ccc(C(C)(C)C)cc1)C1CCC1 (stereo partly drawn) [Compound 34, Methyl N^6-(bicyclo[2.2.1]heptan-2-yl)-N^2-((S)-2-((S)-2-((S)-2-(4-(tert-butyl)benzamido)-3-phenylpropanamido)-2-cyclobutylacetamido)-5-morpholinopentanoyl)-N^6-isobutyl-L-lysyl-L-serinate] ({Benzoyl(4-tBu)}-F[Gly(cBu)][Nva(5-morpholino)][Lys(iBu,2-norbornyl)]S-OMe) | ~100 | – | – | no cellular activity | minimal effects on chromatin binding
